Rows were chosen to be rich in hits. Some 4% of all compounds tested hit in one or more screens of this group.
FAK blocker = blocks human focal adhesion kinase activity; AID 727; inhibition, %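 (tested at 7 µM)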; biochemical FAK kinase activity assay; 97,000 compounds, 0.84% hits;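 note: 0% = DMSO and 100% = reference compound high control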
HIV Rev-RRE inh = inhibitors of HIV-1 Rev-RRE RNA interaction; inhibition, % at 8 µM; 97,000 compounds, 0.79% hits; Rev peptide-RRE RNA binding, FRET;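 active = inhibition above the screen-wide mean plus 3 SD, cut at about 35% in these data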;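 note: 0% = median DMSO wells and 100% = median Neomycin B control wells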
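Assay system: Labelled RRE RNA duplex and labelled Rev peptide | Times: 5 min preincubation and 15 min binding, 25 °C | Detection: FRET, ex 480 nm, em 540 and 671 nm | Evaluation: % inhibition of FRET ratio versus controls | Benchmarks: DMSO wells as 0% and neomycin B wells as 100% inhibition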
ERa SRC1 inh = blocks coactivator binding to human estrogen receptor alpha; inhibition, % at 25.6 µM; TR-FRET ER-alpha LBD / SRC-1 peptide, estradiol-bound; P03372; 86,000 compounds, 1.7% hits; AID 629; in the data active = inhibition above about 50%;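 note: 0% = receptor plus peptide control and 100% = peptide only without receptor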
ERa coact pot = enhances coactivator binding to human estrogen receptor alpha | AID 639 | TR-FRET ERalpha-LBD/SRC-Cy5 coactivator binding, 2 h; 100 = basal binding, no effect | P03372 | 86,000 compounds, 1.3% hits | coactivator binding (% of control), % at 25.6 µM; in the data active = activity above about 200%;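 note: binding measured in presence of low estradiol as agonist stimulus; 0% = peptide alone without receptor and 100% = receptor with peptide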
ERb coact inh = ER-beta (human) coactivator binding inhibition. TR-FRET ER-beta LBD / SRC1-Cy5 peptide binding; receptor agonist-loaded with 1 µM estradiol. inhibition, % at 25.6 µM. 86,000 compounds, 1.3% hits. AID 633;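 active = compounds whose percent inhibition of the receptor-coactivator binding signal exceeds about 50% in the single-dose screen, limit read from the data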;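 note: 0% = receptor plus peptide wells without compound and 100% = peptide-only wells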
Smad3 inh = blocks human Smad3 binding to FoxH1 peptide. P84022. TR-FRET Smad3/Dy647-FoxH1 peptide binding, europium anti-His. inhibition, % at 25 µM. 88,000 compounds, 0.29% hits. AID 630;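 active = compounds that reduce the energy-transfer binding signal between the protein and its labelled peptide by more than half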;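 note: 0% = Smad3 plus labelled peptide maximal FRET and 100% = peptide-only background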
FAK inh conf = FAK (human) inhibition confirmed. shares compounds with FAK blocker. FAK kinase biochemical inhibition assay. 750 compounds, 28% hits. inhibition, % at 7 µM
* hit, by the source's call; . = no result given; [ ] = dose if it differs, or a comment. Cut-off read from the data, not from the text of the source, unless noted: active = inhibition above about 19%; inactive = the rest.

SMILES	FAK blocker	HIV Rev-RRE inh	ERa SRC1 inh	ERa coact pot	ERb coact inh	Smad3 inh	FAK inh conf
Cn1c(=O)[nH]c(=O)c2c1nc(Br)n2CCCSc1nc2ccccc2o1	19*	10	0	84	2	2	1
COc1cc(NC(=S)N2CCN(C(c3ccccc3)c3ccccc3)CC2)cc(OC)c1	-1	-9	.	.	.	.	.
COc1ccc(-c2nn(-c3ccccc3)cc2C#N)cc1	-1	3	9	130	11	4	.
Cc1cc(OCC(=O)Nc2ccc(N3CCCC3)cc2)cc(C)c1Cl	33*	10	2	103	11	-5	17
N#CCC(=O)N/N=C/c1ccc(Sc2nc3ccccc3s2)o1	8	-1	.	.	.	.	.
COc1ccc(C(=O)Nc2nc3ccc4nc(C)sc4c3s2)cc1	27*	-1	46	109	41	4	38*
COc1ccc(Nc2nnc(SCc3cc(=O)n4ccsc4n3)s2)cc1	4	42*	76*[fluorescence artefact?]	52	52*	33	.
Cc1ccc(C)c(S(=O)(=O)C(C#N)c2nc3ccccc3nc2N2CCOCC2)c1 (stereo not given)	-5	4	-2	104	-2	-3	.
CCC(C)N(C(=O)CSc1nc(-c2ccccc2)cs1)C1CCS(=O)(=O)C1 (stereo not given)	6	4	-10	130	-18	4	.
COc1ccc(C(=O)[C@H](Br)[C@H](Br)C(=O)O)cc1	.	.	.	.	.	26	.
CC1(C)Cc2nc3sc4c(N(CCO)CCO)ncnc4c3cc2CO1	8	1	.	.	.	.	.
CCc1ccc(CNc2ccc(O)cc2)cc1	56*	-4	26	71	56*[fluorescence artefact?]	2	4
CC(=O)C1=C(C)NC(SCC(=O)c2ccc(-c3ccccc3)cc2)=C(C#N)C1c1cccnc1 (stereo not given)	1	12	38	355*[fluorescence artefact?]	29	-7	.
Cc1cc(OCC(=O)Nc2ccc(N3CCN(C(=O)c4ccco4)CC3)cc2)cc(C)c1Cl	69*	-2	.	.	.	.	22*
C=CCOc1ccc(/C=C/C(C)=N\O)cc1	20*	9	-39	144	-47	1	5
COc1ccc(C)c2sc(NC(=O)C3=COCCO3)nc12	4	7	93*[fluorescence artefact?]	104	-4	-3	.
COC(=O)c1cc(OC)c(OC)cc1NC(=O)c1cc(-c2ccccc2)nc2ccccc12	21*	-1	.	.	.	.	8
CC(=O)C1=C(C)NC(SCSc2ccccc2)=C(C#N)C1c1cccnc1 (stereo not given)	0	11	4	88	4	0	.
Cc1ccccc1Cn1c2ccccc2c2cn[nH]c(=O)c21	20*	13	.	.	.	.	4
CS(=O)(=O)N(CC(=O)N1CCOCC1)Cc1ccccc1	35*	0	-4	102	38	8	1
O=C1C(=O)c2c(C(=O)c3ccccc3)coc2-c2ccccc21	32*	13	-4	86	-5	0	20*
CCOC(=O)c1cnc(-n2cc(C)cn2)nc1NCc1ccc2c(c1)OCO2	7	0	65*[fluorescence artefact?]	100	32	2	.
Cc1ccc(S(=O)(=O)N2CCC(C(=O)N[C@H](C(=O)NC3CCS(=O)(=O)C3)C(C)C)CC2)cc1 (stereo not given in full)	-6	-5	.	.	.	.	.
COc1ccc(-c2nnc(SC(C)C(=O)Nc3nccs3)n2-c2ccccc2)cc1OC (stereo not given)	49*	5	10	98	-4	5	-2
CC1Oc2ccccc2N(CC(=O)NCCc2ccccc2)C1=O (stereo not given)	1	-2	.	.	.	.	.
SMILES	FAK blocker	HIV Rev-RRE inh	ERa SRC1 inh	ERa coact pot	ERb coact inh	Smad3 inh	FAK inh conf
c1ccc(CCc2cccnc2)nc1	.	.	.	.	.	10	.
COc1ccc2c3c(cccc13)NN=C2C	84*	-19	98*[fluorescence artefact?]	-3	99*[fluorescence artefact?]	32	15
CN(/N=C/c1ccccc1O)c1ccc2ccccc2n1	.	.	.	.	.	9	.
NC(=O)c1c(NC(=O)c2ccco2)sc2c1CCC2	20*	3	3	97	6	9	15
COc1ccc(/C=N/NC(=O)CCCOc2ccc(Cl)cc2Cl)cc1[N+](=O)[O-]	23*	1	.	.	.	.	9
Nc1cc2c(nc3c4ccccc4c(N)cc3[n+]2-c2cccc3ccccc23)c2ccccc12 (tested in a mixture with another compound)	.	.	.	.	.	17	.
O=C(NNC(=O)c1cc(O)c(O)c(O)c1)NC1CCCCC1	4	7	.	.	.	.	.
O=C(CSc1ccccc1Cl)c1ccco1	2	0	19	86	21	7	.
O=C1C(c2ccnc3ccccc23)=C(O)c2ccccc21	31*	3	32	309*	38	19	27*
NS(=O)(=O)c1ccc(NS(=O)(=O)c2ccc(NC(=O)c3ccc(-c4ccccc4)cc3)cc2)cc1	30*	-7	.	.	.	.	14
CC1CCc2c(sc3nn[nH]c(=O)c23)C1 (stereo not given)	26*	4	-4	82	4	2	7
Cc1nc2cc(-c3cccc(Cl)c3)nn2c(N2CCN(C(=O)c3ccco3)CC2)c1C	.	.	12	107	6	9	.
N=C(N)SCc1cc(Cl)cc(Cl)c1O	.	.	.	.	.	10	.
COc1ccc(-n2cnnc2SCC(=O)Nc2cc(C(C)(C)C)nn2-c2ccccc2)cc1	23*	7	2	100	-8	-12	12
CSc1nsc(/C=C/Nc2cccc(Cl)c2)c1C#N	1	32	3	107	2	2	.
COc1ccc(-n2nc(C(=O)NCC(=O)Nc3ccccn3)c3ccccc3c2=O)cc1Cl	23*	1	.	.	.	.	45*
N#CCC(CNc1ncc(C(F)(F)F)cc1Cl)OC(=O)c1cccc([N+](=O)[O-])c1 (stereo not given)	-4	19	.	.	.	.	.
O=C(CC1C(=O)NCCN1C(=S)Nc1ccccc1)Nc1ccc2c(c1)OCCO2 (stereo not given)	23*	3	-7	127	-2	-1	1
COc1ccccc1NC(=O)Cn1nnc(-c2ccccc2NC(=O)c2cccs2)n1	21*	4	-15	339*[fluorescence artefact?]	-5	13	13
O=C(C1CCN(c2nnc(-n3cccc3)s2)CC1)N1CCN(Cc2ccc3c(c2)OCO3)CC1	.	.	24	99	1	-10	.
CCSC[C@@H](N)C(=O)O	.	.	.	.	.	-1	.
O=C(c1ccco1)[C@@H]1[C@@H]2C(=O)N(c3ccccc3)C(=O)[C@@H]2C2c3ccccc3C=CN21 (stereo not given in full)	19*	34	.	.	.	.	6
Cc1ccc(NC(=O)CSc2nc3ccccc3c3nc(CCc4c(C)n[nH]c4C)nn23)cc1F	21*	1	54*[fluorescence artefact?]	142	26	44	12
